Assay outcomes deposited in PubChem by several laboratories.
AI-2 QS modul: Vibrio harveyi AI-2 quorum sensing modulation; Vibrio harveyi JMH597 AI-2 luminescence/OD600 ratio, 9 h; stronger effect = lower value; strain lacks LuxN and CqsS sensors; 0 = neutral-control median; activity change, % at 7.5 µM; 300,000 compounds, 0.4% hits; AID 2094; in the data active means activity change below about -75%, passing the limit was not always enough;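 further: luminescence divided by OD600 gain over 9 h not by final OD600 alone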
NTR1 agonist: activates human neurotensin receptor 1. P30989. NTR1-U2OS beta-arrestin-GFP spot imaging, agonist mode. activation, % at 20 µM. 330,000 compounds, 0.17% hits;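 active means activation at or above 40% of the spot to cytoplasm intensity ratio, with at least 20 cells analyzed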;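 further: 0% = DMSO without peptide and 100% = 100 nM NTR1 peptide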
MC4R antag cAMP: antagonists of human melanocortin 4 receptor (MC4R); P32245; MC4R-expressing cells, MTII-stimulated cAMP, LANCE TR-FRET; inhibition, % at 6.5 µM; 360,000 compounds, 0.48% hits; AID 540295;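 active means inhibition above its plate's cutoff, the mean of tested wells on that plate plus 3 SD, cut at about 29% in these data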;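 further: 0% = Melanotan II alone and 100% = Melanotan II plus saturating MCL0020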
Target sequence (P32245 whole entry, looked up): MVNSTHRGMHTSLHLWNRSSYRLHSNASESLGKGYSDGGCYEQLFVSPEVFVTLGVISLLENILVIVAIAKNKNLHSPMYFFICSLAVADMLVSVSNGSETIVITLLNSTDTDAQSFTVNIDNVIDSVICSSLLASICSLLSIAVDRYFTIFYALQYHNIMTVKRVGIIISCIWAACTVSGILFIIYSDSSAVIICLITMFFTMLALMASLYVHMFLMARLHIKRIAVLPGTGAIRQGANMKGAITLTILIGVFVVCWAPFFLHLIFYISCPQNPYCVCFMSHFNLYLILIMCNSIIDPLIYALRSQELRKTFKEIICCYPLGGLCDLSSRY
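System: U2OS cells stably expressing human melanocortin 4 receptor (MC4R). Reagent: Melanotan II challenge after compound preincubation. Doses: 6.5 µM. Times: 30-min compound, 1-h challenge, 1-h detection, room temperature. Measured by: TR-FRET with Eu-cAMP and labeled anti-cAMP, 671 nm. Replicates: singlicate.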
MC4R barr agon: agonists of human melanocortin 4 receptor (MC4R) beta-arrestin; P32245; U2OS MC4R beta-arrestin complementation, luminescence; percent of melanotan II response, DMSO zero; activation, % at 8.9 µM; 360,000 compounds, 0.98% hits; AID 540308;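 active means activation above a per-plate cutoff, the mean activation of sample wells on that plate plus 3 SD, cut at about 8% in these data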
cAMP nonselect: U2OS forskolin cAMP inhibition counter-screen. inhibition, % at 6.5 µM. parental U2OS, LANCE TR-FRET. shares compounds with MC4R antag cAMP. 1,600 compounds, 26% hits. AID 602193;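 active means mean inhibition over triplicates above the low-control well mean plus 3 SD, set per campaign, cut at about 13% in these data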;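 further: signal is single emission at 671 nm which falls as cellular cAMP rises; 0% = forskolin-stimulated wells and 100% = buffer without forskolin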
MC4R antag conf: human MC4R cAMP antagonism confirmation. inhibition, % at 6.5 µM. shares compounds with MC4R antag cAMP. MC4R-expressing cells, MTII-stimulated cAMP, TR-FRET. 1,600 compounds, 27% hits; in the data active means inhibition above about 29%;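 further: 0% = agonist stimulated wells alone and 100% = agonist stimulated wells plus saturating reference antagonist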
Starred values were filed as active, the others as inactive; . = no result given. Most compounds without a hit are left out; they make up all but 1.8% or so of the library.

SMILES	AI-2 QS modul	NTR1 agonist	MC4R antag cAMP	MC4R barr agon	cAMP nonselect	MC4R antag conf
C=C(C(=O)c1ccccc1)C(C)CC(=O)c1ccccc1 (stereo not given)	13.2	8.8	32.7*	-1.4	23.2*	50.1*
Cc1ccc(-n2c(SCC(=O)c3c(N)n(C4CC4)c(=O)[nH]c3=O)nnc2N2CCOCC2)cc1	.	0.0	1.4	-1.9	.	.
Cc1nc2nc(CCNS(=O)(=O)c3ccc(Cl)cc3)cn2nc1C	4.5	1.2	10.8	-0.7	.	.
CCOC(=O)COc1ccc(S(=O)(=O)N2CCN(c3ccc(F)cc3)CC2)cc1	18.5	2.7	8.4	-1.3	.	.
C/C(CC(=O)Nc1cc(C)ccn1)=N\NC(=O)c1cccc(F)c1	29.4	2.2	-3.7	0.1	.	.
O=C(c1ccc([N+](=O)[O-])cc1)N1CCc2ccccc2C1	16.5	-1.3	28.7*	2.3	3.5	-3.4
CCC1(C)Cc2ccccc2-c2[nH]c(=S)[nH]c(=O)c21 (stereo not given)	1.6	3.2	29.3*	-0.8	19.7*	46.5*
CC(C1CC2CCC1C2)n1c(COc2ccccc2F)nnc1SCC(N)=O (stereo not given)	4.6	1.6	22.5	-0.4	.	.
O=C(COC(=O)CNC(=O)c1cccc(OC(F)F)c1)NCc1ccc2c(c1)OCO2	.	-1.3	32.7*	-2.2	19.6*	39.6*
Cc1ccc(CNC(=O)CN2C(=O)c3ccccc3S2(=O)=O)cc1	18.1	0.2	11.4	0.4	.	.
Cc1cccc(-n2c(-c3ccoc3C)n[nH]c2=S)c1	-2.4	-1.8	30.0*	1.3	3.8	0.4
O=C(Nc1nc2ccccc2[nH]1)c1ccc(Cl)c(S(=O)(=O)N2CCCC2)c1	25.0	-1.7	29.0*	-1.4	10.5	7.3
CCCc1nnc(NC(=O)c2nc(S(=O)(=O)Cc3ccc(C)cc3)ncc2Cl)s1	4.6	0.5	52.1*	-4.7	21.7*	36.4*
Cc1cc(C)c(NC(=S)NC(=O)c2ccc(-c3ccccc3)cc2)c(C)c1	30.4	.	32.0*	-1.2	-11.8	-16.8
COc1ccc(CCNC(=O)COC(=O)C2CC2C)cc1OC (stereo not given)	.	0.4	-0.3	-0.7	.	.
Clc1ccc(-n2nnnc2-c2cnc(-c3ccncc3)nc2-c2cccs2)cc1	7.8	-0.9	4.7	-1.5	.	.
Cc1ccc2c(c1)CCCN2C(=O)c1ccncc1	9.5	0.7	29.0*	0.9	-4.7	3.9
CC(C)c1ccc(S(=O)(=O)N2CCN(C(=O)C3CCN(C(=O)c4ccc(F)cc4)CC3)CC2)cc1	32.9	-0.2	-4.0	-0.6	.	.
Cc1cccc(C(CC(=O)N2CCCCC2)c2ccccc2)c1O (stereo not given)	13.8	-0.3	-5.8	-1.1	.	.
Cc1ccc(C2C(C(=O)c3cc4ccccc4o3)=C(O)C(=O)N2c2cc(C)on2)cc1 (stereo not given)	27.5	0.8	31.9*	-1.1	9.2	5.0
COc1ccc2c(C)c(C(=O)N3CCN(Cc4ccccc4)CC3)oc2c1	-9.3	2.6	-1.3	-1.2	.	.
Cc1ccc(NC(=O)C2(S(=O)(=O)c3ccc(Cl)cc3)CC2)c(Br)c1	4.5	-0.8	3.7	-3.0	.	.
CCOC(=O)N1CCC(N2CCCC(CO)(Cc3ccccc3C)C2)CC1 (stereo not given)	-5.9	-1.9	5.4	-2.4	.	.
COC(=O)COc1ccc(C2NC(=O)NC(c3ccccc3)=C2C(C)=O)cc1Br (stereo not given)	16.7	-0.8	10.2	-1.3	.	.
CCOC(=O)c1ccccc1Nc1cn(C(C)=O)c2ccccc12	18.7	5.8	-21.0	1.6	.	.
SMILES	AI-2 QS modul	NTR1 agonist	MC4R antag cAMP	MC4R barr agon	cAMP nonselect	MC4R antag conf
Fc1ccccc1-c1nc(NCc2ccco2)c2ccccc2n1	13.0	0.1	-0.9	0.6	.	.
O=C(Cc1ccccc1)Nc1cccc(N2C(=O)C=CC2=O)c1	-87.6*	.	54.2*	-2.3	18.3*	34.5*
Oc1ccc(-c2n[nH]c(C(F)(F)F)c2-c2ccccc2)c(O)c1	63.0	5.1	30.4*	2.8	4.3	-3.4
COc1ccc(O)c(/C=N/NC(=O)CN2CCS(=O)(=O)CC2)c1	-3.9	0.4	-10.6	-2.6	.	.
NC(c1ccccc1)c1ccncc1 (stereo not given)	15.6	-1.0	-2.6	-0.6	.	.
O=C(Nc1cccc([N+](=O)[O-])c1)Nc1cccc([N+](=O)[O-])c1	-8.3	4.1	34.0*	1.1	11.1	13.6
O=C(CCC1CCCC1)Nc1cccc(Cc2ccncc2)c1	12.1	0.5	33.4*	0.6	-2.8	-14.0
O=c1cc(CN2CCN(C/C=C/c3ccccc3)CC2)c2cc(O)c(-c3ccccc3)cc2o1	21.3	7.9	1.7	-1.2	.	.
C=CCOc1ccc(/C=C/C(=O)N2CCCN(S(=O)(=O)c3c(C)noc3C)CC2)cc1	.	0.1	6.3	-2.1	.	.
COC(=O)COc1ccc(S(=O)(=O)N2CCN(c3ccc(F)cc3)CC2)cc1	27.3	5.2	30.8*	2.2	15.6*	45.5*
Cc1cc(NC(=O)CSc2ccc(Cl)cc2)no1	10.1	5.3	-5.4	1.5	.	.
CCCC(=O)NC1=C(Cl)C(=O)c2ccccc2C1=O	.	.	92.8*	-1.3	78.4*	106.2*
COc1cc2nc(SCc3ccc(F)cc3)n(Cc3cccs3)c(=N)c2cc1OC	24.1	6.7	-8.8	2.0	.	.
O=C(NC(Cc1c[nH]c2ccccc12)C(=O)N/N=C/c1ccc(Cl)cc1)c1cccs1 (stereo not given)	13.5	10.3	30.1*	0.5	2.2	7.1
CN1CCC(Oc2ccccc2Sc2ccc(C(F)(F)F)cc2)CC1	2.9	1.8	32.8*	-3.0	0.6	31.5*
Cc1ccnc(NC(=S)N2CCN(c3cccc(C(F)(F)F)c3)CC2)c1	.	6.3	13.3	-3.3	.	.
CCn1c(SCc2ccccc2)nc2c1c(=O)[nH]c(=O)n2C	16.2	3.3	3.4	-1.7	.	.
Cc1csc(C(C)N(C)C(=O)CCc2nnc(CCc3ccccc3)o2)n1 (stereo not given)	14.9	-0.3	28.7*	1.2	1.7	1.3
CC(=O)Nc1ncc(Cc2cccc(Cl)c2Cl)s1	10.9	4.7	17.3	1.2	.	.
CCOC(=O)CSc1nnc(NCC(=O)OC(C)C)c(=O)[nH]1	20.7	0.1	34.6*	-0.8	17.6*	28.2
COc1cc(OC)cc(C(=O)NC(=S)Nc2ccc3c4c(cccc24)CC3)c1	8.7	5.5	-0.8	-1.4	.	.
Cc1cccc(CS(=O)(=O)c2ncc(Cl)c(C(=O)NCc3ccc4c(c3)OCO4)n2)c1	12.5	19.5	32.6*	-3.4	10.0	24.7
COc1ccc(C(=O)/C=C/C(=O)N(CC(=O)NC2CCCCC2)Cc2ccc(F)cc2)c(O)c1	3.6	.	28.6*	-3.6	6.0	11.7
Nc1ccn([C@@H]2O[C@H](CNCc3cccc4c3sc3ccccc34)[C@@H](O)[C@H]2O)c(=O)n1	.	.	9.6	0.2	.	.
CC1CCN(S(=O)(=O)c2ccc(NC(=O)c3ccncc3)cc2)CC1	24.7	-0.8	0.8	-2.4	.	.
CC(C)[C@H](CN1CCC[C@H]1CN1C(N)=NC[C@H]1C(C)C)N1C[C@@H](Cc2ccccc2)N(CCCC2CCCC2)C1=N	.	-0.5	29.7*	-0.1	-3.5	27.1
CC(C)CN(C(=O)Cn1nnc(-c2ccc(F)cc2)n1)C1CCS(=O)(=O)C1 (stereo not given)	5.2	0.3	-4.0	0.2	.	.
CC(C)c1nnc(NC(=O)c2nc(S(=O)(=O)Cc3ccccc3)ncc2Cl)s1	-21.9	0.8	51.0*	-2.6	24.6*	47.1*
CN(c1ccccc1)S(=O)(=O)c1ccc(NC(=O)c2nc(S(C)(=O)=O)ncc2Cl)cc1	4.7	2.5	57.4*	-3.2	26.3*	36.0*
